The target in assay [1] is T1, Vitamin D3 receptor (Bos taurus) (UniProt Q28037).
T1 sequence (whole entry): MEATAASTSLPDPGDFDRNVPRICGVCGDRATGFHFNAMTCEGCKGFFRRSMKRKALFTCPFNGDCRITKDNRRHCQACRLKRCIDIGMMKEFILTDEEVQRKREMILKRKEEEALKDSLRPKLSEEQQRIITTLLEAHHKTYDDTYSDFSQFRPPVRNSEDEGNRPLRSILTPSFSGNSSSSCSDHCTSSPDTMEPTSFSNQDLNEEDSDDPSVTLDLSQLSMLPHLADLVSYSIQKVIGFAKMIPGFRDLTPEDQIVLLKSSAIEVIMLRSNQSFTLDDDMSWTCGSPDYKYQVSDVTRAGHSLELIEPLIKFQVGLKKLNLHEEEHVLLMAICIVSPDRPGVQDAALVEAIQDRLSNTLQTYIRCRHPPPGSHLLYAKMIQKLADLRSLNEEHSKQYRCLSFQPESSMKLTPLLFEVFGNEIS
Description: Binding affinity at bovine thymus Vitamin D3 receptor relative to 1-alpha,25-Dihydroxyvitamin D3.

For another assay, the system named is HL-60. Description: In vitro induction of HL-60 cell differentiation. Further details: reference not given here. The assay is classed as functional, Homo sapiens. A digest of the protocol:
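HL-60 differentiation was scored by the NBT reduction method.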

The structures appear in SMILES notation.

Compound `C=C1/C(=C\C=C2/CCC[C@]3(C)[C@@H]([C@H](C)CCCC(C)(C)O)CC[C@@H]23)C[C@@H](O)C[C@@H]1O` [CALCITRIOL] gave a relative binding affinity (RBA) in assay [1] of 100. Further, the Potency with HL-60 is given as 100.
In the case of `C=C1/C(=C\C=C2/CCC[C@]3(C)[C@@H]([C@@H](C)CCCC(C)(C)O)CC[C@@H]23)C[C@@H](O)[C@H](CCCCO)[C@@H]1O`, the relative binding affinity (RBA) in assay [1] worked out at 183. In addition, the Potency in the assay on HL-60 was 3910.
The corresponding values for `C=C1/C(=C\C=C2/CCC[C@]3(C)[C@@H]([C@H](C)CCCC(C)(C)O)CC[C@@H]23)C[C@@H](O)[C@H](CO)[C@@H]1O` are 20 and 10.
In the case of `C=C1/C(=C\C=C2/CCC[C@]3(C)[C@@H]([C@@H](C)CCCC(C)(C)O)CC[C@@H]23)C[C@@H](O)C[C@@H]1O`, the relative binding affinity (RBA) in assay [1] amounted to 400. In the assay on HL-60, this compound returned a Potency of 3571.
The corresponding values for `C=C1/C(=C\C=C2/CCC[C@]3(C)[C@@H]([C@H](C)CCCC(C)(C)O)CC[C@@H]23)C[C@@H](O)[C@H](CCCC)[C@@H]1O` are 8 and 74.
Turning to `C=C1/C(=C\C=C2/CCC[C@]3(C)[C@@H]([C@@H](C)CCCC(C)(C)O)CC[C@@H]23)C[C@@H](O)[C@H](CCCC)[C@@H]1O`, the relative binding affinity (RBA) in assay [1] is 33. In the assay on HL-60, this compound displayed a Potency of 2300.
In the same order, the values of `C=C1/C(=C\C=C2/CCC[C@]3(C)[C@@H]([C@H](C)CCCC(C)(C)O)CC[C@@H]23)C[C@@H](O)[C@H](CCC)[C@@H]1O` are 20 and 44.
For the compound `C=C1/C(=C\C=C2/CCC[C@]3(C)[C@@H]([C@@H](C)CCCC(C)(C)O)CC[C@@H]23)C[C@@H](O)[C@H](CO)[C@@H]1O`, the relative binding affinity (RBA) in assay [1] stood at 190. For the same compound, the Potency in the assay on HL-60 came to 570.
With `C=C1/C(=C\C=C2/CCC[C@]3(C)[C@@H]([C@@H](C)CCCC(C)(C)O)CC[C@@H]23)C[C@@H](O)[C@H](CCO)[C@@H]1O`, the relative binding affinity (RBA) in assay [1] turned out to be 320. The Potency in the assay on HL-60 amounted to 4030.
The corresponding values for `C=C1/C(=C\C=C2/CCC[C@]3(C)[C@@H]([C@@H](C)CCCC(C)(C)O)CC[C@@H]23)C[C@@H](O)[C@H](CCC)[C@@H]1O` are 119 and 1750.
The corresponding values for `C=C1/C(=C\C=C2/CCC[C@]3(C)[C@@H]([C@@H](C)CCCC(C)(C)O)CC[C@@H]23)C[C@@H](O)[C@H](CCCO)[C@@H]1O` are 370 and 4900.
For `C=C1/C(=C\C=C2/CCC[C@]3(C)[C@@H]([C@H](C)CCCC(C)(C)O)CC[C@@H]23)C[C@@H](O)[C@H](C)[C@@H]1O`, in assay [1], the relative binding affinity (RBA) amounted to 400. Further, in the assay on HL-60, the Potency was 258.
In the same order, the values of `C=C1/C(=C\C=C2/CCC[C@]3(C)[C@@H]([C@H](C)CCCC(C)(C)O)CC[C@@H]23)C[C@@H](O)[C@H](CCCCO)[C@@H]1O` are 120 and 460.
In the same order, the values of `C=C1/C(=C\C=C2/CCC[C@]3(C)[C@@H]([C@H](C)CCCC(C)(C)O)CC[C@@H]23)C[C@@H](O)[C@H](CC)[C@@H]1O` are 40 and 106.
In the same order, the values of `C=C1/C(=C\C=C2/CCC[C@]3(C)[C@@H]([C@H](C)CCCC(C)(C)O)CC[C@@H]23)C[C@@H](O)[C@H](CCO)[C@@H]1O` are 70 and 86.
In assay [1], `C=C1/C(=C\C=C2/CCC[C@]3(C)[C@@H]([C@H](C)CCCC(C)(C)O)CC[C@@H]23)C[C@@H](O)[C@H](CCCO)[C@@H]1O` gave a relative binding affinity (RBA) of 300. The compound further registered a Potency with HL-60 of 240.
Take `C=C1/C(=C\C=C2/CCC[C@]3(C)[C@@H]([C@@H](C)CCCC(C)(C)O)CC[C@@H]23)C[C@@H](O)[C@H](CC)[C@@H]1O`: the relative binding affinity (RBA) in assay [1] is 150. In addition, the Potency in the assay with HL-60 was 4200.
In the same order, the values of `C=C1/C(=C\C=C2/CCC[C@]3(C)[C@@H]([C@@H](C)CCCC(C)(C)O)CC[C@@H]23)C[C@@H](O)[C@H](C)[C@@H]1O` are 1200 and 9688.
